# Assay results from ChEMBL document CHEMBL1154141, “Meroditerpenoids and derivatives from the brown alga Cystoseira baccata and their antifouling properties” (J Nat Prod, 2008).
# Active and inactive are the calls of the source. No cut-off for these calls is given here.
# How the values were obtained:
# Cylindrotheca closterium = experiment: Antimicrobial activity against Cylindrotheca closterium AC 170 after 48 hrs; format: functional, organism-based
# Summary of the method: (§1)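 Microalgal cultures (0.4 μg/mL chlorophyll A) in F/2 medium were incubated with compound for 48 h at 18 °C under a 15:9 light:dark cycle with cool-white fluorescent light at 54 μmol photons/m²·s. Relative optical density at 600 nm gave the MIC versus a seawater control.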
# [1] = test system: Pseudoalteromonas distincta; experiment: Antibacterial activity against Pseudoalteromonas elyakovii ATCC 700519 after 48 hrs by microtiter broth dilution method; format: functional; settings: ATCC 700519, 48 h
# Summary of the method: (§2)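 Marine bacterial strains at 2×10^8 cells/mL were exposed to compound for 48 h at 25 °C in Mueller Hinton broth supplemented with NaCl (15 g/L). MIC was set by microtiter broth dilution against a culture-medium control.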
# Vibrio aestuarianus = experiment: Antibacterial activity against Vibrio aestuarianus ATCC 35048 after 48 hrs by microtiter broth dilution method; format: functional; settings: ATCC 35048, 48 h; summary of the method: as §2
# Polaribacter irgensii = experiment: Antibacterial activity against Polaribacter irgensii ATCC 700398 after 48 hrs by microtiter broth dilution method; format: functional; settings: ATCC 700398, 48 h; summary of the method: as §2
# Salmonella typhimurium = experiment: Antibacterial activity against Salmonella Typhimurium ATCC 35986 after 48 hrs by microtiter broth dilution method; format: functional, Salmonella enterica subsp. enterica serovar Typhimurium; settings: Salmonella enterica, ATCC 35986, 48 h
# Summary of the method: (§3)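 Terrestrial bacterial strains at 2×10^8 cells/mL were incubated with compound for 48 h at 25 °C in trypsic soy broth. MIC was read by microtiter broth dilution against a culture-medium control.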
# Escherichia coli = experiment: Antibacterial activity against Escherichia coli ATCC 35049 after 48 hrs by microtiter broth dilution method; format: functional; settings: ATCC 35049, 48 h; summary of the method: as §3
# Bacillus subtilis = experiment: Antibacterial activity against Bacillus subtilis ATCC 55572 after 48 hrs by microtiter broth dilution method; format: functional; settings: ATCC 55572, 48 h; summary of the method: as §3
# [2] = test system: Exanthemachrysis gayraliae; experiment: Antimicrobial activity against Exanthemachrysis gayraliae AC 15 after 48 hrs; format: functional; summary of the method: as §1
# [3] = Toxicity against Echinus esculentus larvae after 48 hrs
# Summary of the method: (§4)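 Larvae incubated with compounds at 0.5, 1, 2.5, 5, 10, 25, 50 and 100 μg/mL, 10–15 larvae per well in 2 mL solution. Viable larvae counted after 48 h exposure. LC50 is the concentration giving 50% mortality relative to control, derived by curve fitting. Six replicates per test and control, with two batches of organisms.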
# [4] = Toxicity against Crassostrea gigas larvae after 48 hrs; summary of the method: as §4
# Chrysotila roscoffensis = experiment: Antimicrobial activity against Pleurochrysis roscoffensis AC 238 after 48 hrs; format: functional, organism-based; summary of the method: as §1
# Sargassum muticum = experiment: Antimicrobial activity against Sargassum muticum after 48 hrs; format: functional, organism-based
# Summary of the method: (§5)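 Spores (3000 spores/mL) in F/2 medium were exposed to compound for 48 h at 18 °C under a 15:9 light:dark cycle with cool-white fluorescent light at 54 μmol photons/m²·s. Germination and attachment rates were then scored.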
# Ulva intestinalis = experiment: Antimicrobial activity against Ulva intestinalis after 48 hrs; format: functional, organism-based; summary of the method: as §5
# [5] = Inhibition of Mytilus edulis phenoloxidase after 2 hrs
# Summary of the method: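 Purified mussel phenoloxidase was preincubated with compound for 2 h. Activity was then followed as the rise in absorbance at 475 nm with L-Dopa (10 mM) as substrate, and percent inhibition was calculated against the control.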
SMILES,Activity (Cylindrotheca closterium),MIC [1] [µg/mL],MIC (Vibrio aestuarianus) [µg/mL],MIC (Polaribacter irgensii) [µg/mL],MIC (Salmonella typhimurium) [µg/mL],MIC (Escherichia coli) [µg/mL],MIC (Bacillus subtilis) [µg/mL],Activity [2],LC50 at 48 h [3] [µg/mL],LC50 at 48 h [4] [µg/mL],Activity (Chrysotila roscoffensis),IC50 (Sargassum muticum) [µg/mL],IC50 (Ulva intestinalis) [µg/mL],IC50 [5] [µg/mL],"MIC ([2]; AC 15, 48 h) [µg/mL]"
COc1cc(C)c(O)c(C/C=C(\C)CC2=C(CC(C)(C)O)C(=O)[C@@]3(C)CCC[C@]3(C)C2)c1,inactive,> 100,> 100,> 100,> 100,> 100,> 100,inactive,> 100,> 100,inactive,,,,
CC(=O)/C=C1\C[C@@]2(C)CCC[C@]2(C)C2=C1CC(C)(C)O2,inactive,> 100,> 100,> 100,> 100,> 100,> 100,inactive,> 100,> 100,inactive,> 100,2.5,2.5,
CC1=C(CC(C)(C)O)C(=O)[C@@]2(C)CCC[C@]2(C)C1,inactive,> 100,> 100,> 100,> 100,> 100,> 100,,> 100,> 100,inactive,1,1,1,1
COc1cc(C)c(O)c(C/C=C(\C)C[C@]2(O)C[C@@]3(C)CCC[C@]3(C)C(=O)[C@@H]2CC(C)(C)O)c1,inactive,> 100,> 100,> 100,> 100,> 100,> 100,inactive,> 100,> 100,inactive,,,,
COc1cc(C)c2c(c1)C=C[C@](C)(CC1=C(CC(C)(C)O)C(=O)[C@@]3(C)CCC[C@]3(C)C1)O2,inactive,> 100,> 100,> 100,> 100,> 100,> 100,inactive,> 100,> 100,inactive,2.5,> 100,1,
COc1cc(C)c2c(c1)C=C[C@@](C)(CC1=C(CC(C)(C)O)C(=O)[C@@]3(C)CCC[C@]3(C)C1)O2,inactive,> 100,> 100,> 100,> 100,> 100,> 100,inactive,> 100,> 100,inactive,,,,
